Experimental findings from ChEMBL document CHEMBL4732237, “Discovery of 4-alkoxy-2-aryl-6,7-dimethoxyquinolines as a new class of topoisomerase I inhibitors endowed with potent in vitro anticancer activity” (2021) are described below.

What all share (type): functional
Assay [1] in a line: Growth inhibition of human leukemia cell line incubated for 48 hrs by sulforhodamine B assay. The conditions noted are these: leukaemia cell line. The gist of the method:
(§1)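 NCI-60 five-dose screen. Cells in RPMI 1640 with 5% FBS and 2 mM L-glutamine were plated at 5000–40,000 cells/well and preincubated 24 h at 37 °C, 5% CO2. Drugs in DMSO were given at five serial 10-fold or ½-log dilutions for 48 h. Adherent cells fixed with 10% TCA (final); suspension cells fixed after settling. SRB stained; A515. GI50 from [(Ti-Tz)/(C-Tz)]x100 = 50.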
On the technique in general: The SRB assay estimates cell density from bound dye.

Assay [2] deals with HCT-116. The assay can be described thus: Growth inhibition of human HCT-116 cells incubated for 48 hrs by sulforhodamine B assay. The gist of the method: (§2)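 NCI five-dose screen covering 0.01–100 µM, prepared as 10-fold or ½-log dilutions from DMSO stock. Cells in RPMI 1640 with 5% FBS were exposed for 48 h at 37 °C after 24 h preincubation. Adherent cells were fixed with TCA (final 10%) and suspension cells were settled before fixing. Stain was SRB, read at 515 nm. GI50 = 50% reduction in net protein increase versus control, with Tz taken at drug addition.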

Assay [3] deals with DU-145. As to the kind of experiment: Growth inhibition of human DU-145 cells incubated for 48 hrs by sulforhodamine B assay. The gist of the method:
as §2

Assay [4] deals with Ovarian cancer cell line. As to the kind of experiment: Growth inhibition of human Ovarian cancer cell line incubated for 48 hrs by sulforhodamine B assay. An outline of the steps:
as §1

Assay [5] deals with CNS carcinoma cell. As to the kind of experiment: Growth inhibition of human CNS carcinoma cell incubated for 48 hrs by sulforhodamine B assay. An outline of the steps:
as §1

In assay [6] the test system is MDA-MB-435. As to the kind of experiment: Growth inhibition of human MDA-MB-435 cells incubated for 48 hrs by sulforhodamine B assay. An outline of the steps: as §2
Assay [7] has as its system SR. The assay can be described thus: Growth inhibition of human SR cells incubated for 48 hrs by sulforhodamine B assay. An outline of the steps: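 NCI five-dose screen (0.01–100 µM; five concentrations plus control). Cells grown in RPMI 1640/5% FBS/2 mM L-glutamine and preincubated 24 h, with time-zero plates TCA-fixed. Drug exposure 48 h at 37 °C, followed by SRB protein staining and reading at 515 nm. GI50 is the concentration at [(Ti-Tz)/(C-Tz)]×100 = 50.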

Assay [8] is described as follows: Growth inhibition of human Breast cancer cell line incubated for 48 hrs by sulforhodamine B assay. The gist of the method: as §1
The subject of assay [9] is Melanoma cell line. As to the kind of experiment: Growth inhibition of human Melanoma cell line incubated for 48 hrs by sulforhodamine B assay. The gist of the method: as §1
Assay [10] deals with HL-60(TB). The assay can be described thus: Growth inhibition of human HL-60(TB) cells incubated for 48 hrs by sulforhodamine B assay. An outline of the steps:
as §1

The nature of assay [11]: Growth inhibition of human Non-small cell lung cancer cell line incubated for 48 hrs by sulforhodamine B assay. The gist of the method: as §1
Assay [12] can be described thus: Growth inhibition of human Renal cancer cell line incubated for 48 hrs by sulforhodamine B assay. An outline of the steps: as §1
Assay [13] has as its system HCC 2998. As to the kind of experiment: Growth inhibition of human HCC 2998 cells incubated for 48 hrs by sulforhodamine B assay. An outline of the steps:
as §2

For assay [14], the system named is HCT-15. As to the kind of experiment: Growth inhibition of human HCT-15 cells incubated for 48 hrs by sulforhodamine B assay. The gist of the method: as §2
Assay [15] concerns Colon cancer cell line. As to the kind of experiment: Growth inhibition of human colon cancer cell line incubated for 48 hrs by sulforhodamine B assay. The gist of the method:
as §1

Assay [16] is described as follows: Growth inhibition of human Prostate tumor cell line incubated for 48 hrs by sulforhodamine B assay. The gist of the method: as §1
For assay [17], the system named is M14. As to the kind of experiment: Growth inhibition of human M14 cells incubated for 48 hrs by sulforhodamine B assay. The gist of the method:
as §2

Take `COc1cc2nc(-c3ccc(C(F)(F)F)cc3)cc(OCCCN3CCCCC3)c2cc1OC`: the 50% lethal concentration (LC50) (usually the concentration that kills 50% of the test population) in assay [1] is 74.8 µM; in assay [4] it was 65.5 µM; in assay [5] it was 38.8 µM; in [8] it was 43 µM; in assay [15], 40.8 µM. Also, the TGI (as a rule, the concentration giving total growth inhibition) was 10.3 µM in assay [1]; 19.7 µM in assay [4]; 11.9 µM in [5]; 9.29 µM in assay [8]; 4.14 µM in [9]; 13.8 µM in assay [11]. The TGI was found to be 11 µM in assay [12], 10.3 µM in assay [15] and 13.8 µM in assay [16]. The GI50 – broadly, the concentration that inhibits growth by half – in assay [2] amounted to 0.429 µM; in [3] it was 1.84 µM; in assay [6] it was 1.23 µM; in assay [7], 0.193 µM; in [10], 2.91 µM; in assay [13] it was 1.28 µM. For the same compound, the 50% growth inhibitory concentration (GI50) was determined as 0.399 µM in [14] and 0.327 µM in [17]. In [9], this compound had an LC50 (50% lethal concentration) of 19.9 µM. The LC50 (concentration killing 50% of cells) in assay [11] is 50.6 µM; in assay [16] it was 42.2 µM. In assay [12], this compound had an LC50 (concentration giving 50% net cell kill) of 35 µM.
Take `COc1cc2nc(-c3ccc(Cl)cc3)cc(OCCCN3CCCC3)c2cc1OC`: the LC50 in assay [1] amounted to 32 µM; in assay [4], 55.1 µM; in assay [5], 33.5 µM; in [8], 29.6 µM; in [15], 39.1 µM. For the same compound, the TGI in assay [1] stood at 4.99 µM; in [4] it was 14.8 µM; in [5] it was 10.1 µM; in assay [8], 5.8 µM; in assay [9], 4.26 µM; in assay [11] it was 10.4 µM. Also, the TGI was found to be 7.66 µM in [12], 8.31 µM in [15] and 12.1 µM in assay [16]. The concentration for 50% growth inhibition (GI50) in assay [2] is 0.699 µM; in assay [3] it was 2.15 µM; in [6], 2.72 µM; in assay [7], 0.251 µM; in assay [10], 2.72 µM; in [13], 1.86 µM. For the same compound, the 50% growth inhibitory concentration (GI50) in assay [14] turned out to be 0.567 µM; in assay [17], 0.402 µM. In assay [9], the LC50 (50% lethal concentration) came to 14.6 µM. The LC50 (concentration killing 50% of cells) in assay [11] is 39.7 µM; in assay [16], 39.6 µM. Also, in assay [12], the LC50 (concentration giving 50% net cell kill) is 28.9 µM.
As to `COc1cc2nc(-c3ccc(Cl)cc3)cc(OCCCN3CCC(O)CC3)c2cc1OC`, the concentration for 50% growth inhibition (GI50) was 1.44 µM in assay [2]; 2.78 µM in assay [3]; 2.05 µM in assay [6]; 0.373 µM in assay [7]; 4.27 µM in assay [10]; 1.95 µM in assay [13]. The concentration for 50% growth inhibition (GI50) turned out to be 0.763 µM in [14] and 0.591 µM in assay [17].
Regarding `COc1cc2nc(-c3ccc(Cl)cc3)cc(OCCCN3CCOCC3)c2cc1OC`, the concentration for 50% growth inhibition (GI50) turned out to be 1.59 µM in [2]; 1.9 µM in [6]; 0.414 µM in [7]; 1.97 µM in assay [13]; 0.754 µM in assay [14]; 0.545 µM in assay [17].
On to `COc1cc2nc(-c3ccc(C(F)(F)F)cc3)cc(OCCCN3CCCC3)c2cc1OC`, for which the LC50 in assay [1] came to 81.6 µM; in assay [4], 81 µM; in assay [5], 44.9 µM; in assay [8], 40.8 µM; in assay [15] it was 50.4 µM. In addition, the total growth inhibition concentration (TGI) in assay [1] came out at 6.17 µM; in [4] it was 28.1 µM; in [5], 11.7 µM; in assay [8], 6.8 µM; in [9], 4.08 µM; in assay [11] it was 12.7 µM. Moreover, the TGI in [12] turned out to be 10.2 µM; in [15], 8.07 µM; in assay [16] it was 16.8 µM. The GI50 in assay [2] amounted to 0.456 µM; in assay [3], 1.37 µM; in assay [6] it was 0.709 µM; in assay [7], 0.133 µM; in assay [10], 1.84 µM; in [13], 1.45 µM. For the same compound, the GI50 was 0.416 µM in assay [14] and 0.336 µM in assay [17]. For the same compound, the LC50 (50% lethal concentration) in assay [9] is 23.7 µM. Besides, the results for the LC50 (concentration killing 50% of cells) in [11] and in assay [16] were 57.9 µM and 89.5 µM, respectively. Moreover, the LC50 (concentration giving 50% net cell kill) in [12] was determined as 40.1 µM.
In the case of `COc1cc2nc(-c3ccc(Cl)cc3)cc(OCCCN3CCCCC3)c2cc1OC`, the 50% growth inhibitory concentration (GI50) is 0.828 µM in assay [2]; 2.54 µM in [3]; 2.44 µM in assay [6]; 0.373 µM in [7]; 2.34 µM in assay [13]; 0.604 µM in assay [14]. In assay [17], this compound showed a GI50 of 0.412 µM.
As to `COc1cc2nc(-c3ccc(C(F)(F)F)cc3)cc(OCCCN3CCC(O)CC3)c2cc1OC`, the GI50 in assay [2] came out at 0.671 µM; in assay [3], 4.96 µM; in [6] it was 2.76 µM; in [7], 0.274 µM; in assay [10], 13.9 µM; in [13] it was 4.07 µM. For the same compound, the concentration for 50% growth inhibition (GI50) in assay [14] was found to be 0.667 µM; in [17], 0.535 µM.
Regarding `COc1cc2nc(-c3ccc(C(F)(F)F)cc3)cc(OCCCN3CCOCC3)c2cc1OC`, the GI50 in assay [2] is 0.583 µM; in [3] it was 10.1 µM; in assay [6], 1.2 µM; in [7], 0.242 µM; in assay [10], 9.58 µM; in [13] it was 1.41 µM. Also, the concentration for 50% growth inhibition (GI50) in assay [14] turned out to be 0.52 µM; in assay [17] it was 0.355 µM.
